Each block holds one molecule with its values, some of them ahead of it.
What was measured:
[1] = Permeability surface area for passive diffusion in MDCK2 cells assessed as transport at 3 to 200 uM after 0.5 to 1 hrs by HPLC method; assay type: ADME, cell-based, Canis lupus familiaris; details: dog, mdck-ii
Method in brief: (§1)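 PS_D (passive diffusion) derived from observed permeability of single PAN isomers across empty-vector (pcDNA3.1) MDCKII monolayers (TEER >200 Ω·cm²). Both A→B and B→A directions in serum-free Opti-MEM I at 37°C, with [3H]mannitol as paracellular marker. Receiver sampled at 0.5 and 1 h, PAN measured by HPLC-UV. PS_D calculated from a three-compartment model equation at each donor concentration.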

[2] = Permeability surface area for passive diffusion in MDCK2 cells assessed as transport at 3 uM after 0.5 to 1 hrs by HPLC method; assay type: ADME, cell-based, Canis lupus familiaris; details: dog, mdck-ii; method in brief: as §1
[3] = Permeability surface area for passive diffusion in MDCK2 cells assessed as transport at 200 uM after 0.5 to 1 hrs by HPLC method; assay type: ADME, cell-based, Canis lupus familiaris; details: dog, mdck-ii; method in brief: as §1
[4] = Permeability surface area for passive diffusion in MDCK2 cells assessed as transport at 10 uM after 0.5 to 1 hrs by HPLC method; assay type: ADME, cell-based, Canis lupus familiaris; details: dog, mdck-ii; method in brief: as §1
[5] = Permeability surface area for passive diffusion in MDCK2 cells assessed as transport at 50 uM after 0.5 to 1 hrs by HPLC method; assay type: ADME, cell-based, Canis lupus familiaris; details: dog, mdck-ii; method in brief: as §1
[6] = Permeability surface area for passive diffusion in MDCK2 cells assessed as transport at 30 uM after 0.5 to 1 hrs by HPLC method; assay type: ADME, cell-based, Canis lupus familiaris; details: dog, mdck-ii; method in brief: as §1
[7] = substrate: COc1ccnc(C[S@@+]([O-])c2nc3cc(OC(F)F)ccc3[nH]2)c1OC; assay: (§2) Drug transport in MDCK2 cells expressing rat ABCG2 assessed as ABCG2-mediated transport by HPLC method; assay type: ADME, cell-based, MDCK-II
Method in brief: (§3)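 Kinetics came from the same Transwell bidirectional flux runs in rat Abcg2- or human ABCG2-MDCKII, with donor 3–200 μM single isomer. Cellular concentrations were predicted from a three-compartment model using PS_D from mock cells and PS_PC from mannitol. Apparent apical efflux permeability was fitted against predicted cellular concentration by saturable kinetics to give K_M and T_max.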

[8] = substrate: COc1ccnc(C[S@+]([O-])c2nc3cc(OC(F)F)ccc3[nH]2)c1OC; assay: as §2; assay type: ADME, cell-based, MDCK-II; method in brief: as §3
[9] = substrate: COc1ccnc(C[S@@+]([O-])c2nc3cc(OC(F)F)ccc3[nH]2)c1OC; assay: (§4) Drug transport in MDCK2 cells expressing human ABCG2 assessed as ABCG2-mediated transport by HPLC method; assay type: ADME, cell-based, MDCK-II; method in brief: as §3
[10] = substrate: COc1ccnc(C[S@+]([O-])c2nc3cc(OC(F)F)ccc3[nH]2)c1OC; assay: as §4; assay type: ADME, cell-based, MDCK-II; method in brief: as §3

- Papp [1]: 244 uL/hr/cm2
- Papp [2]: 231 uL/hr/cm2
- Papp [3]: 271 uL/hr/cm2
- Papp [4]: 242 uL/hr/cm2
- Papp [5]: 251 uL/hr/cm2
- Papp [6]: 226 uL/hr/cm2
Molecule: COc1ccnc(C[S+]([O-])c2nc3ccc(OC(F)F)cc3[nH]2)c1OC (racemic) [PANTOPRAZOLE]

B1: Broad substrate specificity ATP-binding cassette transporter ABCG2 (Rattus norvegicus) (protein)
chain: MSSSNDHVLVPMSQRNKNGLPGMSSRGARTLAEGDVLSFHHITYRVKVKSGFLVRKTAEKEILSDINGIMKPGLNAILGPTGGGKSSLLDVLAARKDPRGLSGDVLINGAPQPANFKCSSGYVVQDDVVMGTLTVRENLQFSAALRLPKAMKTHEKNERINTIIKELGLDKVADSKVGTQFTRGISGGERKRTSIGMELITDPSILFLDEPTTGLDSSTANAVLLLLKRMSKQGRTIIFSIHQPRYSIFKLFDSLTLLASGKLMFHGPAQKALEYFASAGYHCEPYNNPADFFLDVINGDSSAVMLNRGEQDHEANKTEEPSKREKPIIENLAEFYINSTIYGETKAELDQLPVAQKKKGSSAFREPVYVTSFCHQLRWIARRSFKNLLGNPQASVAQLIVTVILGLIIGALYFGLKNDPTGMQNRAGVFFFLTTNQCFTSVSAVELFVVEKKLFIHEYISGYYRVSSYFFGKLVSDLLPMRFLPSVIYTCILYFMLGLKRTVEAFFIMMFTLIMVAYTASSMALAIAAGQSVVSVATLLMTISFVFMMLFSGLLVNLRTIGPWLSWLQYFSIPRYGFTALQHNEFLGQEFCPGLNVTMNSTCVNSYTICTGNDYLINQGIDLSPWGLWRNHVALACMIIIFLTIAYLKLLFLKKYS
- Km [7]: 1.85 µM
- Km [8]: 0.25 µM

B2: Broad substrate specificity ATP-binding cassette transporter ABCG2 (Homo sapiens) (protein)
chain: MSSSNVEVFIPVSQGNTNGFPATASNDLKAFTEGAVLSFHNICYRVKLKSGFLPCRKPVEKEILSNINGIMKPGLNAILGPTGGGKSSLLDVLAARKDPSGLSGDVLINGAPRPANFKCNSGYVVQDDVVMGTLTVRENLQFSAALRLATTMTNHEKNERINRVIQELGLDKVADSKVGTQFIRGVSGGERKRTSIGMELITDPSILFLDEPTTGLDSSTANAVLLLLKRMSKQGRTIIFSIHQPRYSIFKLFDSLTLLASGRLMFHGPAQEALGYFESAGYHCEAYNNPADFFLDIINGDSTAVALNREEDFKATEIIEPSKQDKPLIEKLAEIYVNSSFYKETKAELHQLSGGEKKKKITVFKEISYTTSFCHQLRWVSKRSFKNLLGNPQASIAQIIVTVVLGLVIGAIYFGLKNDSTGIQNRAGVLFFLTTNQCFSSVSAVELFVVEKKLFIHEYISGYYRVSSYFLGKLLSDLLPMRMLPSIIFTCIVYFMLGLKPKADAFFVMMFTLMMVAYSASSMALAIAAGQSVVSVATLLMTICFVFMMIFSGLLVNLTTIASWLSWLQYFSIPRYGFTALQHNEFLGQNFCPGLNATGNNPCNYATCTGEEYLVKQGIDLSPWGLWKNHVALACMIVIFLTIAYLKLLFLKKYS
- Km [9]: 5.32 µM
- Km [10]: 0.59 µM

— ChEMBL document CHEMBL3525931, “Stereoselective interaction of pantoprazole with ABCG2. II. In vitro flux analysis” (Drug Metab Dispos, 2012)
